Experimental data: ChEMBL document CHEMBL4138156, “Indole and Benzimidazole Bichalcophenes: Synthesis, DNA Binding and Antiparasitic Activity” (Eur J Med Chem, 2018)
Calls of active or inactive are those of the source. The rule behind the calls is not given here.

Key:
[1] = Binding affinity to poly(dA).poly(dT) DNA minor groove (unknown origin) assessed as positive induced CD signal at DNA:compound molar ratio of 20:2 to 20:10 by CD spectra analysis; type: nucleic-acid assay
Procedure, shortened: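 Poly(dA).poly(dT) at 20 μM was titrated with compound at 25 °C in 10 mM MES, 100 mM NaCl, 1 mM EDTA, pH 7.4. CD spectra were recorded at different compound-to-DNA ratios.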

[2] = system: Trypanosoma brucei rhodesiense; test: Antiprotozoal activity against bloodstream forms of Trypanosoma brucei rhodesiense STIB900 infected in NMR1 mouse at 5 mg/kg, ip administered daily for 4 consecutive days starting from day 3 to 6 post infection; type: functional
Procedure, shortened: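 STIB900 acute-stage mouse infection model for T. b. rhodesiense (mimics acute African sleeping sickness). Dosing was 4 × 5 mg/kg i.p. The outcome was scored as cure of infected mice.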

[3] = Selectivity index, ratio of IC50 for rat L6 cells to IC50 for Plasmodium falciparum K1 infected in human erythrocytes; type: toxicity, cell-based; conditions: read-out: Ratio IC50
Procedure, shortened: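 Ratio of IC50 in cultured L6 rat myoblast cells (cytotoxicity) to IC50 in an in vitro viability assay against chloroquine-resistant P. falciparum strain K1. P. falciparum IC50 values are the average of duplicate determinations.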

[4] = system: Poly(dA-dT)oligonucleotide; test: Binding affinity to poly(dA-dT)n DNA (unknown origin) assessed as change in melting temperature at 0.3 molar ratio of compound:DNA by spectrophotometric analysis; type: nucleic-acid assay
Procedure, shortened: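 UV thermal melting of poly(dA-dT) in CAC 10 buffer (10 mM cacodylic acid, 1 mM EDTA, 100 mM NaCl, NaOH to pH 7.0) was run in 1 cm quartz cuvettes, ramping at 0.5 °C/min. DNA concentration was set from A260, with 0.3 mol compound per mol DNA and DNA alone as control. ΔTm was taken from the peak of the first-derivative (dA/dT) curves.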

Structure (SMILES) | Activity [1] | Activity [2] | selectivity ratio [3] | ΔTm [4]
N=C(N)c1ccc2cc(-c3ccc(-c4ccc(C(=N)N)o4)o3)[nH]c2c1 | Active | inactive | 1000 | 
N=C(N)c1ccc2nc(-c3ccc(-c4ccc(C(=N)N)o4)o3)[nH]c2c1 | Active |  |  | 
N=C(N)c1ccc2nc(-c3ccc(-c4ccc(C(=N)N)s4)s3)[nH]c2c1 | Active |  |  | > 30 °C
N=C(N)c1ccc2cc(-c3ccc(-c4ccc(C(=N)N)s4)o3)[nH]c2c1 |  | inactive |  | > 30 °C
N=C(N)c1ccc2cc(-c3ccc(-c4ccc(C(=N)N)s4)s3)[nH]c2c1 | Active | inactive |  | > 30 °C
N=C(N)c1ccc2nc(-c3ccc(-c4ccc(C(=N)N)s4)o3)[nH]c2c1 | Active |  |  | 
